Test results as given in ChEMBL document CHEMBL3612034, “Synthesis of bicoumarin thiophosphate derivatives as steroid sulfatase inhibitors” (Eur J Med Chem, 2015).
Active and inactive are the calls of the source. The rule behind the calls is not given here.

What was measured:
[1] = molecular target: T1, Steryl-sulfatase (Homo sapiens, UniProt P08842); experiment: Inhibition of human placenta STS using NPS as substrate after 15 mins by microplate reader analysis
T1 sequence (P08842 whole entry): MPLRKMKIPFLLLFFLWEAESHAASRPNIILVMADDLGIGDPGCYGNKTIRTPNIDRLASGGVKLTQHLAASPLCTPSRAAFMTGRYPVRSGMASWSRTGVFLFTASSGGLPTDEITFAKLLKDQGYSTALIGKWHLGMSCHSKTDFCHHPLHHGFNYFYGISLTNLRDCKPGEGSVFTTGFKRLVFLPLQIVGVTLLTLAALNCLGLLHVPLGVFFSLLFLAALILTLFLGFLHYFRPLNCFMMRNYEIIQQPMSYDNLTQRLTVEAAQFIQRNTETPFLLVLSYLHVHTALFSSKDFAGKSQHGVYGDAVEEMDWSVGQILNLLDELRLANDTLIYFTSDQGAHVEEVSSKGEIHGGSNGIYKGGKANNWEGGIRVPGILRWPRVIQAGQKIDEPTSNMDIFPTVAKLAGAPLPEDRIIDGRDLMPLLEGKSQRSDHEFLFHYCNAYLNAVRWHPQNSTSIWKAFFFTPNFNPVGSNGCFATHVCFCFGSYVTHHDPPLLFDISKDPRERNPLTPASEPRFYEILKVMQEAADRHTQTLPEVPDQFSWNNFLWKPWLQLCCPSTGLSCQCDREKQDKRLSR
Procedure, shortened: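 Enzyme: STS extracted from human placenta and purified by multi-step chromatography. Each reaction held 20 mM Tris-HCl pH 7.4, 3 mM p-nitrophenyl sulfate (NPS), 5 U enzyme and graded inhibitor concentrations, and ran 15 min at 37 °C. Stopped with 1 M NaOH; released p-nitrophenol read at 405 nm. IC50 fitted from triplicate measurements.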

[2] = molecular target: T1, Steryl-sulfatase; experiment: Inhibition of human placenta STS
Procedure, shortened: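 Human placental STS purified to homogeneity by multi-step chromatography. Each reaction used 5 U enzyme, 20 mM Tris-HCl pH 7.4, 3 mM p-nitrophenyl sulfate (NPS) and a range of inhibitor concentrations, for 15 min at 37 °C. NaOH stopped the reaction, and released p-nitrophenol was read at 405 nm. IC50 came from the dose-response curve, run in triplicate.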

[3] = molecular target: T2, Steryl-sulfatase (Homo sapiens) (UniProt P08842); experiment: Irreversible inhibition of human placenta STS at 100 uM preincubated for 30 mins in standard condition followed by exchange of reaction environment
T2 sequence (whole entry): T1 sequence (P08842 whole entry)
Procedure, shortened: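 Purified human placental STS was run under standard assay conditions (Tris-HCl pH 7.4, NPS substrate, 37 °C) with inhibitor present. Restored enzyme activity was then measured the same way, by p-nitrophenol absorbance at 405 nm after an NaOH stop. Basal and restored activities were compared to tell reversible from irreversible inhibition.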

[4] = molecular target: T1, Steryl-sulfatase; experiment: Inhibition of recombinant human STS transfected in CHO cells using MUS as substrate after 30 mins by fluorescence assay; assay type: cell-based
[5] = molecular target: T2, Steryl-sulfatase (Homo sapiens); experiment: Reversible inhibition of human placenta STS at 100 uM preincubated for 30 mins in standard condition followed by exchange of reaction environment
Procedure, shortened: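 Reversibility test: the standard placental STS/NPS assay (Tris-HCl pH 7.4, 37 °C) was run with compound at a single fixed concentration. Enzyme activity was then measured again after restoration by the same p-nitrophenol absorbance read-out at 405 nm. Basal and restored activities were compared.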

| Structure (SMILES) | IC50 [1] | other results |
| --- | --- | --- |
| COP(=S)(Oc1ccc2c3c(c(=O)oc2c1)CCCC3)Oc1ccc2c3c(c(=O)oc2c1)CCCC3 | 14.8 µM |  |
| O=c1oc2cc(OP(=S)(Cl)Oc3ccc4c5c(c(=O)oc4c3)CCC5)ccc2c2c1CCC2 | 33.8 µM |  |
| NP(=S)(Oc1ccc2c3c(c(=O)oc2c1)CCCC3)Oc1ccc2c3c(c(=O)oc2c1)CCCC3 | 110 µM |  |
| NS(=O)(=O)Oc1ccc2c(c1)OC(O)C1=C2CCCCC1 (configuration not stated) |  | IC50 [2]: 0.008 µM |
| COP(=S)(Oc1ccc2c3c(c(=O)oc2c1)CCCCC3)Oc1ccc2c3c(c(=O)oc2c1)CCCCC3 | 6.77 µM | inhibition [3]: Active |
| CC(C)N(C(=O)C1=CC[C@H]2[C@@H]3CCc4cc(OS(N)(=O)=O)ccc4[C@H]3CC[C@]12C)C(C)C |  | IC50 [4]: 0.004 µM |
| O=c1oc2cc(OP(O)(=S)Oc3ccc4c5c(c(=O)oc4c3)CCC5)ccc2c2c1CCC2 | 26.9 µM |  |
| O=c1oc2cc(OP(O)(=S)Oc3ccc4c5c(c(=O)oc4c3)CCCC5)ccc2c2c1CCCC2 | 0.86 µM | inhibition [5]: Active |
| COP(=S)(Oc1ccc2c3c(c(=O)oc2c1)CCC3)Oc1ccc2c3c(c(=O)oc2c1)CCC3 | 75 µM |  |
| O=c1oc2cc(OP(O)(=S)Oc3ccc4c5c(c(=O)oc4c3)CCCCC5)ccc2c2c1CCCCC2 | 5.51 µM |  |
| O=c1oc2cc(OP(=S)(Cl)Oc3ccc4c5c(c(=O)oc4c3)CCCCC5)ccc2c2c1CCCCC2 | 7.04 µM |  |
| NP(=S)(Oc1ccc2c3c(c(=O)oc2c1)CCCCC3)Oc1ccc2c3c(c(=O)oc2c1)CCCCC3 | 88.8 µM |  |
| O=c1oc2cc(OP(=S)(Cl)Oc3ccc4c5c(c(=O)oc4c3)CCCC5)ccc2c2c1CCCC2 | 7.76 µM | inhibition [3]: Active |
| NP(=S)(Oc1ccc2c3c(c(=O)oc2c1)CCC3)Oc1ccc2c3c(c(=O)oc2c1)CCC3 | 74.3 µM |  |
